In ChEMBL document CHEMBL1130172, “Discovery of a novel class of substituted pyrrolooctahydroisoquinolines as potent and selective delta opioid agonists, based on an extension of the message-address concept” (J Med Chem, 1997):

Legend:
[1] = biological target: Mu-type opioid receptor (Mus musculus, UniProt P42866); assay: Binding affinity against Opioid receptor mu 1 using [3H][D-Ala2, MePhe4, Gly-ol5]-enkephalin as radioligand
In short: (§1)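 Whole-brain (minus cerebellum) membranes from male CD-1 mice in 50 mM Tris-HCl pH 7.4, preincubated 45 min at 37 °C. μ labelled with 0.7 nM [3H]DAMGO, κ with 1.2 nM [3H]U69593 (PEI-presoaked filters); 50 min at 25 °C in triplicate; nonspecific with 10 μM naloxone. IC50 by nonlinear regression, Ki by Cheng–Prusoff; mean ± SEM, n=3 unless stated.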

[2] = biological target: Kappa-type opioid receptor (Mus musculus, UniProt P33534); assay: Binding affinity against Opioid receptor kappa 1 using [3H]-U-69,593 as radioligand; in short: as §1
Chain of Kappa-type opioid receptor (P33534 whole entry): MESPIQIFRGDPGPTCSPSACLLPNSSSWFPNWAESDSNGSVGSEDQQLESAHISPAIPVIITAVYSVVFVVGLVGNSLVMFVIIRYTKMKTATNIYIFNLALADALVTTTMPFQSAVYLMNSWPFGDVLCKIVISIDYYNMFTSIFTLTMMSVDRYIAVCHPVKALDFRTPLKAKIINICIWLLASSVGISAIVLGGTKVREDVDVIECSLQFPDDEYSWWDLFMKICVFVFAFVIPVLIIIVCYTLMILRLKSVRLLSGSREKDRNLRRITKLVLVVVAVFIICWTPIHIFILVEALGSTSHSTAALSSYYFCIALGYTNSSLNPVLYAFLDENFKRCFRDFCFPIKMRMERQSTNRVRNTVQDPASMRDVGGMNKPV

[3] = species on record: Mus musculus; assay: Selectivity ratio of the affinity for kappa and delta opioid receptors (Ki kappa/Ki delta)
In short: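 Ratios of Ki values: δ Ki from [3H]DADLE (1 nM) on NG108-15 membranes; μ Ki from [3H]DAMGO (0.7 nM) and κ Ki from [3H]U69593 (1.2 nM) on mouse brain membranes; all 25 °C competition assays with Ki derived by Cheng–Prusoff.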

[4] = biological target: T1, Delta-type opioid receptor (Mus musculus, UniProt P32300); assay: Binding affinity against Opioid receptor delta 1 using [3H][D-Ala2, D-Leu5]-enkephalin as radioligand
T1 sequence (P32300 whole entry): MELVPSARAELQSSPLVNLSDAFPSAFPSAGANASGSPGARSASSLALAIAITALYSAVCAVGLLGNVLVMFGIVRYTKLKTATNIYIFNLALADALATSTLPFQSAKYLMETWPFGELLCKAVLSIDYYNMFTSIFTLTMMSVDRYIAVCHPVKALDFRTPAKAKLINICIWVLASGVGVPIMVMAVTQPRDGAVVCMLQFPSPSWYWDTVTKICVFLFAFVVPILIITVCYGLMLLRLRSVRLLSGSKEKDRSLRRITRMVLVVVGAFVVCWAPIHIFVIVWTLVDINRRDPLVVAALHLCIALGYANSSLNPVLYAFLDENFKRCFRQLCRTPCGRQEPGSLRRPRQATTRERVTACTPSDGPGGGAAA

[5] = biological target: T1, Delta-type opioid receptor; assay: In vitro agonist activity for Opioid receptor delta 1 was determined in a mouse vas deferens assay; format: functional, tissue-based
[6] = test system: Mus musculus; assay: Antinociceptive activity in mouse abdominal constriction test after intracerebroventricular administration; format: functional, Abdomen
In short: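 Male Swiss mice (20-35 g); drug given icv by needle through the skull 1.5 mm right of bregma on the coronal suture (3.5 mm protrusion), 5 min before ip phenyl-p-benzoquinone (2 mg/kg, 10 mL/kg, at 37 °C).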

[7] = biological target: T1, Delta-type opioid receptor; assay: In vitro antagonist activity against Opioid receptor delta 1 in the presence of 30 nM naltrindole, in a mouse vas deferens assay; format: functional, tissue-based
[8] = biological target: T1, Delta-type opioid receptor; assay: Inv itro antagonist activity against Opioid receptor delta 1 in the presence of 30 nM naltrindole, in a mouse vas deferens assay; format: functional, tissue-based
In short: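 Isolated vasa deferentia from CD-1 mice (25–35 g) held in Mg2+-free Krebs buffer, oxygenated with 95% O2/5% CO2, at 37 °C. Electrical field stimulation: 50 ms trains of 2 ms pulses at 50 Hz, 60–70 V maximal, trains at 0.1 Hz. Agonist concentration–response curves built cumulatively in the presence of 30 nM naltrindole.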

Chain of Mu-type opioid receptor (P42866 whole entry): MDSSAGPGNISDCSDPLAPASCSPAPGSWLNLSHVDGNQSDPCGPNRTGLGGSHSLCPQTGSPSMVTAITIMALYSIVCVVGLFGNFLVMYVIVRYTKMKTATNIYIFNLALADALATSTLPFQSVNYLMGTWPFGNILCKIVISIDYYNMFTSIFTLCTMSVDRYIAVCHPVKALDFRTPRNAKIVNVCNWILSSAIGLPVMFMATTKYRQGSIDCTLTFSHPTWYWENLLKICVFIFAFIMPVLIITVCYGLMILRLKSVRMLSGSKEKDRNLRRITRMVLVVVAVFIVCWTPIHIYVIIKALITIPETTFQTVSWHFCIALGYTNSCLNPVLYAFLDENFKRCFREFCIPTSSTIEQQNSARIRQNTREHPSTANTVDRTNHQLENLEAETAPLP

`C=CCN1C[C@H](C)N([C@H](c2ccc(C(=O)N(CC)CC)cc2)c2cccc(OC)c2)C[C@H]1C` [SNC-80] was tested, and the Ki [1] was 1300 nM and the Ki [2] was 1350 nM.

`CCN1CC[C@]2(c3cccc(O)c3)Cc3[nH]c4ccccc4c3C[C@H]2C1` (stereo in doubt; (+)-3) [listing 1 of 2 here] was tested, and the Selectivity ratio [3] was 350.

With `CCN1CC[C@]2(c3cccc(O)c3)Cc3[nH]c4ccccc4c3C[C@H]2C1` (stereo in doubt; (-)-3) [listing 1 of 2 here] the Ki [4] was 1970 nM, the Ki [1] was 1630 nM and the Ki [2] was 167 nM.

`CCN1CC[C@]2(c3cccc(O)c3)Cc3[nH]c4ccccc4c3C[C@H]2C1` (racemic) [listing 1 of 2 here] showed a Ki [4] of 7.1 nM, a Ki [1] of 2090 nM and a Ki [2] of 334 nM.

For `CCN1CC[C@]2(c3cccc(O)c3)Cc3[nH]c(C(=O)N(CC)CC)c(C)c3C[C@H]2C1` (stereo in doubt; (-)-5b) [listing 1 of 2 here], the Selectivity ratio [3] was 1480.

`CCN1CC[C@]2(c3cccc(O)c3)Cc3[nH]c(C(=O)N(CC)CC)c(C)c3C[C@H]2C1` (stereo in doubt; (+)-5b) [listing 1 of 2 here] gave a Selectivity ratio [3] of 2.

Molecule `CCN(CC)C(=O)c1[nH]c2c(c1C)C[C@H]1CN(C)CC[C@]1(c1cccc(O)c1)C2` (racemic) has a Ki [4] of 2.1 nM, a Ki [1] of 93 nM and a Selectivity ratio [3] of 240. It also gave a Ki [2] of 500 nM.

With `Oc1ccc2c3c1O[C@H]1c4[nH]c5ccccc5c4C[C@@]4(O)[C@@H](C2)N(CC2CC2)CC[C@]314` [NALTRINDOLE] the Ki [4] was 0.5 nM, the Ki [1] was 15 nM and the Selectivity ratio [3] was 20. For the same molecule, the Ki [2] was 9.5 nM.

`CN1CC[C@]23c4c5ccc(O)c4O[C@H]2c2[nH]c4ccccc4c2C[C@@]3(O)[C@H]1C5` [OXYMORPHINDOLE] showed a Ki [4] of 0.8 nM, a Ki [1] of 661 nM and a Selectivity ratio [3] of 90. For the same molecule, the Ki [2] was 77 nM.

In the case of `CCN1CC[C@]2(c3cccc(O)c3)Cc3[nH]c4ccccc4c3C[C@H]2C1` (stereo in doubt; (-)-3) [listing 2 of 2 here], the Selectivity ratio [3] is reported as 0.1.

In the case of `CCN1CC[C@]2(c3cccc(O)c3)Cc3[nH]c(C(=O)N(CC)CC)c(C)c3C[C@H]2C1` (stereo in doubt; (+)-5b) [listing 2 of 2 here], the Ki [4] is reported as 3540 nM, the Ki [1] is reported as over 5000 nM and the Ki [2] is reported as 6000 nM.

`CCN1CC[C@]2(c3cccc(O)c3)Cc3[nH]c(C(=O)N(CC)CC)c(C)c3C[C@H]2C1` (racemic) [listing 1 of 2 here] showed a Ki [4] of 1.9 nM, a Ki [1] of 407 nM and an IC50 [5] of 34 nM. The ED50 [6] was 1.6 ug mouse-1, the Ki [2] was 1300 nM and the IC50 [7] was 330 nM.

For `CCN(CC)C(=O)c1[nH]c2c(c1C)C[C@H]1CN(CC3CC3)CC[C@]1(c1cccc(O)c1)C2` (racemic), the Ki [4] was 1.7 nM, the Ki [1] was 14.1 nM and the Selectivity ratio [3] was 37. For the same molecule, the Ki [2] was 63.1 nM.

`CCN1CC[C@]2(c3cccc(O)c3)Cc3[nH]c4ccccc4c3C[C@H]2C1` (racemic) [listing 2 of 2 here] showed a Selectivity ratio [3] of 50.

Work on `CCN1CC[C@]2(c3cccc(O)c3)Cc3[nH]c(C(=O)N(CC)CC)c(C)c3C[C@H]2C1` (racemic) [listing 2 of 2 here] yielded a Selectivity ratio [3] of 690.

`CCN1CC[C@]2(c3cccc(O)c3)Cc3[nH]c(C(=O)N(CC)CC)c(C)c3C[C@H]2C1` (stereo in doubt; (-)-5b) [listing 2 of 2 here] gave a Ki [4] of 0.9 nM, a Ki [1] of 129 nM and an IC50 [5] of 26 nM. For the same molecule, the Ki [2] was 1340 nM and the IC50 [8] was 462 nM.

In the case of `CCN1CC[C@]2(c3cccc(O)c3)Cc3[nH]c4ccccc4c3C[C@H]2C1` (stereo in doubt; (+)-3) [listing 2 of 2 here], the Ki [4] is reported as 2.2 nM, the Ki [1] is reported as 2620 nM and the Ki [2] is reported as 771 nM.
